Measurements published in article PMC5808564 (ChemMedChem, 2017).
Several values for one entry are separate records, joined by “and”; a condition that tells them apart may be missing. Equal entries are not always repeated. Where two headings read alike, the source gives them in different places.

How the values were obtained:
[1] = test system: T. brucei bloodstream form (BSF) parasites (cell line 90-13, a 427 strain); assay: microbe, parasite or virus in culture; format: cell-based, Trypanosoma brucei; settings: for % T. brucei BSF growth inhibition (10 μM): 10 μM compound; for % T. brucei BSF growth inhibition (10 μM) / inhibition at 10 µM: BLD = below level of detection; for T. brucei BSF potency (LD50 ± SEM): 3-day growth, n ≥ 3; for inhibition at 10 µM: Trypanosoma brucei, A-427, read-out: % T. brucei BSF growth inhibition (10 μM), 10 μM compound
IMR-90 human cells = assay: Human cell line toxicity testing; format: cell-based
[2] = biological target: recombinant T. brucei hexokinase 1 (rTbHK1) (Trypanosoma brucei, UniProt Q38C42); assay: biochemical; format: biochemical
[3] = biological target: T1, human HK 4 (human glucokinase, hGlk) (Homo sapiens, UniProt P35557); assay: Specificity assay against human glucokinase; format: biochemical; settings: for % hGlk inhibition (10 μM): 10 μM compound, BLD = below level of detection; for inhibition at 10 µM: read-out: % hGlk inhibition (10 μM)
T1 sequence (P35557 1-465): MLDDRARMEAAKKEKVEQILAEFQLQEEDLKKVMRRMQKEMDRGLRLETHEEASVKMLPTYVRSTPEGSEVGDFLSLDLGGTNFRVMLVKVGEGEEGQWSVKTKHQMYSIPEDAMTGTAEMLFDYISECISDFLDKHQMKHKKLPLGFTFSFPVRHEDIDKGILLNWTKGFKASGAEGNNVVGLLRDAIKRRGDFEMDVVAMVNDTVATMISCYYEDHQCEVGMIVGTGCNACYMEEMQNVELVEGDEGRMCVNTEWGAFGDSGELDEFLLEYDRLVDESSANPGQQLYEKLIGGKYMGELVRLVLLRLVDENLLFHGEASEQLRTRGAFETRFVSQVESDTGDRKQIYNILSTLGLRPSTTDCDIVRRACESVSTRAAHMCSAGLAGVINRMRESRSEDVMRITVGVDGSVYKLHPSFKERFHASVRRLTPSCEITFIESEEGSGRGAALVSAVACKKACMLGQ
Outline: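 Uses human hexokinase 4 (glucokinase; GenBank BC001890). Activity is read through a coupled reaction in which glucose-6-phosphate dehydrogenase converts the glucose-6-phosphate formed to 6-phosphogluconate. The coincident NADPH formation is followed at 340 nm.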

[4] = read-out: IMR90 toxicity (EC50), IMR-90 cells, 44-46 h
[5] = read-out: rTbHK1 potency (IC50 ± SEM), average of n ≥ 3 experiments
[6] = Homo sapiens, IMR-90, read-out: IMR90 toxicity (EC50)

Row | Molecule | % T. brucei BSF growth inhibition (10 μM) [1] | T. brucei BSF potency (LD50 ± SEM) [1] | EC50 (IMR-90 human cells; [4]) [µM] | IC50 [2, 5] [nM] | % hGlk inhibition (10 μM) [3] [%] | EC50 (IMR-90 human cells; [6]) [µM] | IC50 [2] [nM] | inhibition at 10 µM [3] [%] | inhibition at 10 µM [1] [%] | activity on whole T. brucei BSF parasites (in words) [1] | aqueous solubility (PBS buffer, pH 7.4) [μM] | rTbHK1 enzymatic potency (in words) [2]
1 | CC(C)(C)c1ccc(C(=O)Nc2cc(Cl)c(-c3cccc(F)c3)cc2C(=O)O)cc1 [Compound 4o] | 93.7 ± 2.6% | 1.8 ± 0.3 µM | > 25 | 4600 ± 320 | 16.1 ± 8.7 | – | – | – | – | – | – | –
2 | COc1ccc(-c2cc(C(=O)O)c(NC(=O)c3ccc(C(C)(C)C)cc3)cc2Cl)cc1 [Compound 4i] | 82.5 ± 7.1% | 3.1 ± 0.2 µM | > 25 | 1720 ± 90 | 22.2 ± 1.6 | – | – | – | – | – | – | –
3 | COc1cccc(-c2cc(C(=O)O)c(NC(=O)c3ccc(C(C)(C)C)cc3)cc2Cl)c1 [Compound 4j] | 92.2 ± 2.9% | 1.5 µM and 1.5 ± 0.3 µM | > 25 | 880 ± 10 | 13.8 ± 1.9 | – | – | – | – | – | – | –
4 | CC(C)(C)c1ccc(C(=O)Nc2cc(Cl)c(-n3ccnc3)cc2C(=O)O)cc1 [Compound 4dd] | 16.4 ± 13.3% | – | > 25 | > 10000 | 1.7 ± 3.2 | – | – | – | – | – | – | –
5 | CC(C)(C)c1ccc(C(=O)Nc2cc(Cl)c(-c3ccc4c(c3)OCO4)cc2C(=O)O)cc1 [Compound 4z] | 89.8 ± 1.1% | 3.0 ± 0.3 µM | > 25 | 3900 ± 100 | 23.9 ± 2.5 | – | – | – | – | – | – | –
6 | CC(C)(C)c1ccc(C(=O)Nc2cc(Cl)c(-c3nnn[nH]3)cc2C(=O)O)cc1 [Compound 4ee] | BLD | – | – | – | – | > 25 | 140 ± 2 | 1.6 ± 0.5 | – | – | – | –
7 | CC(C)(C)c1ccc(C(=O)Nc2cc(Cl)c(-c3ccc4c(c3)OCCO4)cc2C(=O)O)cc1 [Compound 4y] | – | – | – | – | – | > 25 | 600 ± 90 | 26.6 ± 0.4 | 98 ± 1.2 | – | – | –
8 | CC(C)(C)c1ccc(C(=O)Nc2cc(Cl)c(-c3ccc(F)cc3)cc2C(=O)O)cc1 [Compound 4n] | 76.7 ± 10.4% | 3.1 ± 0.7 µM | > 25 | 2440 ± 80 | 15.1 ± 2.6 | – | – | – | – | – | – | –
9 | 4-methoxybenzamidochlorobenzoic acid [Compound 1] | – | – | > 25 | 9100 | – | – | – | – | – | no appreciable activity | > 274.3 | –
10 | CC(C)(C)c1ccc(C(=O)Nc2cc(Cl)c(-c3ccc(C(=O)O)cc3)cc2C(=O)O)cc1 [Compound 4r] | 51.0 ± 14.3% | – | > 25 | 3500 ± 330 | 3.5 ± 7.1 | – | – | – | – | – | – | –
11 | Cn1nnc(-c2cc(C(=O)O)c(NC(=O)c3ccc(C(C)(C)C)cc3)cc2Cl)n1 [Compound 4ff] | BLD | – | > 25 | > 10000 | 14.0 ± 4.1 | – | – | – | – | failed to inhibit BSF parasite growth | – | lacked enzymatic potency
12 | CC(C)(C)c1ccc(C(=O)Nc2cc(Cl)c(-c3cccnc3)cc2C(=O)O)cc1 [Compound 4t] | 57.7 ± 14.2% | – | > 25 | – | 16.7 ± 1.2 | – | – | – | – | – | – | –
13 | CN(C)c1ccc(-c2cc(C(=O)O)c(NC(=O)c3ccc(C(C)(C)C)cc3)cc2Cl)cc1 [Compound 4l] | 58.0 ± 4.0% | 6.0 ± 0.2 µM | > 25 | > 10000 | 27.8 ± 1.7 | – | – | – | – | – | – | –
14 | CC(C)(C)c1ccc(C(=O)Nc2cc(Cl)c(-c3ccc[nH]3)cc2C(=O)O)cc1 [Compound 4bb] | – | – | – | – | – | > 25 | 500 ± 50 | 6.1 ± 0.1 | 57 ± 7.1 | – | – | –
15 | CC(C)(C)c1ccc(C(=O)Nc2cc(Cl)c(-n3cccn3)cc2C(=O)O)cc1 [Compound 4cc] | 22.5 ± 12.3% | > 10.0 µM | > 25 | 2800 ± 200 | 8.7 ± 4.4 | – | – | – | – | – | – | –
